These results are taken from PMC11318567 (Computational and Structural Biotechnology Journal, 2024).

One data set relates to SK-MEL-5. The experiment in a line: NCI-60 screening. The data set is classed as cell-based. Conditions: Homo sapiens, SK-MEL-5, read-out: inhibition of cell growth.
In the next data set the test system is U251. The experiment in a line: NCI-60 screening. Conditions: Homo sapiens, U-251, read-out: inhibition of cell growth. The format is cell-based.
For data set [1], the system named is NCI-60 human cancer cell lines. The experiment in a line: NCI-60 screening, whole panel. Conditions: 10 µM. The data set is classed as cell-based.
Another data set concerns wheatgerm topo I. Put plainly: Wheatgerm topo I unwinding assay. The format is biochemical, wheat germ. Conditions: 7.8, 15.6, 31.25, 125 μM. In outline:
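Wheat germ topo I plasmid unwinding run in duplicate at 7.8, 15.6, 31.25 and 125 µM test compound, with the intercalator m-AMSA as positive control.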

The target in the next data set is human topo II (Homo sapiens, UniProt P11388). Put plainly: Competitive ATPase assay. The format is biochemical. The following applies: IC50 versus ATP concentration. In outline: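 NADH-coupled ATPase (pyruvate kinase/lactate dehydrogenase, phosphoenolpyruvate) with human topo II at 14 nM final and linear pBR322. Buffer was 20 mM Tris-HCl, 5 mM Mg acetate, 125 mM K acetate, 2 mM DTT, pH 7.9. Compound in DMSO went in before enzyme, then a 10–15 min OD340 pre-run. ATP was added at varying concentrations and OD340 followed for up to 30 min at 37 °C, in duplicate. Hydrolysis rates vs ATP gave IC50 at each ATP level.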

The target in data set [2] is T1, human topo IIα (Homo sapiens, UniProt P11388). Put plainly: Human topoisomerase IIα-mediated cleavage assay. Conditions: 7.8-125 μM. The format is biochemical.
Data set [3] addresses ATPase domain of topo IIα (Homo sapiens, UniProt P11388). Put plainly: 1H STD NMR experiments. The following applies: protein:ligand ratio 1:100. The data set is classed as binding. The gist of the method:
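Runs were at 600 MHz, 25 °C, with a 100 ms T₁ρ filter. On-resonance saturation was at −0.727 ppm and off-resonance at 30 ppm. Saturation was 0.5 or 1 s depending on compound, with relaxation delay 4 or 1.5 s. Epitope maps come from STD amplification factors.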

A further data set deals with human topo IIβ (Homo sapiens, UniProt Q02880). The experiment in a line: Human topo IIβ-mediated decatenation assay. The data set is classed as biochemical.
For data set [4], the target named is T1, human topo IIα. The experiment in a line: Human topo IIα competitive cleavage assay. The data set is classed as biochemical. Conditions: in the presence of 50 μM etoposide.
The target of data set [5] is T1, human topo IIα. The experiment in a line: Human topo IIα-mediated decatenation assay. The format is biochemical. Conditions: for IC50, topo IIα-mediated decatenation assay: average of two replicates.
Data set [6] can be described thus: Solubility as observed during preparation for assays. The format is physicochemical.
The target of data set [7] is T1, human topo IIα. The experiment in a line: Human topoisomerase IIα-mediated relaxation assay. The format is biochemical.

The term inhibition denotes how much of the control response was suppressed. In general, IC50 refers to the concentration that inhibits the measured activity by half. A high value points to a need for much substance.

SMILES strings stand for the structures. Entries after “also recorded” stand apart in the source; their conditions may differ.

T1 sequence (P11388 whole entry, the tested form may be a part): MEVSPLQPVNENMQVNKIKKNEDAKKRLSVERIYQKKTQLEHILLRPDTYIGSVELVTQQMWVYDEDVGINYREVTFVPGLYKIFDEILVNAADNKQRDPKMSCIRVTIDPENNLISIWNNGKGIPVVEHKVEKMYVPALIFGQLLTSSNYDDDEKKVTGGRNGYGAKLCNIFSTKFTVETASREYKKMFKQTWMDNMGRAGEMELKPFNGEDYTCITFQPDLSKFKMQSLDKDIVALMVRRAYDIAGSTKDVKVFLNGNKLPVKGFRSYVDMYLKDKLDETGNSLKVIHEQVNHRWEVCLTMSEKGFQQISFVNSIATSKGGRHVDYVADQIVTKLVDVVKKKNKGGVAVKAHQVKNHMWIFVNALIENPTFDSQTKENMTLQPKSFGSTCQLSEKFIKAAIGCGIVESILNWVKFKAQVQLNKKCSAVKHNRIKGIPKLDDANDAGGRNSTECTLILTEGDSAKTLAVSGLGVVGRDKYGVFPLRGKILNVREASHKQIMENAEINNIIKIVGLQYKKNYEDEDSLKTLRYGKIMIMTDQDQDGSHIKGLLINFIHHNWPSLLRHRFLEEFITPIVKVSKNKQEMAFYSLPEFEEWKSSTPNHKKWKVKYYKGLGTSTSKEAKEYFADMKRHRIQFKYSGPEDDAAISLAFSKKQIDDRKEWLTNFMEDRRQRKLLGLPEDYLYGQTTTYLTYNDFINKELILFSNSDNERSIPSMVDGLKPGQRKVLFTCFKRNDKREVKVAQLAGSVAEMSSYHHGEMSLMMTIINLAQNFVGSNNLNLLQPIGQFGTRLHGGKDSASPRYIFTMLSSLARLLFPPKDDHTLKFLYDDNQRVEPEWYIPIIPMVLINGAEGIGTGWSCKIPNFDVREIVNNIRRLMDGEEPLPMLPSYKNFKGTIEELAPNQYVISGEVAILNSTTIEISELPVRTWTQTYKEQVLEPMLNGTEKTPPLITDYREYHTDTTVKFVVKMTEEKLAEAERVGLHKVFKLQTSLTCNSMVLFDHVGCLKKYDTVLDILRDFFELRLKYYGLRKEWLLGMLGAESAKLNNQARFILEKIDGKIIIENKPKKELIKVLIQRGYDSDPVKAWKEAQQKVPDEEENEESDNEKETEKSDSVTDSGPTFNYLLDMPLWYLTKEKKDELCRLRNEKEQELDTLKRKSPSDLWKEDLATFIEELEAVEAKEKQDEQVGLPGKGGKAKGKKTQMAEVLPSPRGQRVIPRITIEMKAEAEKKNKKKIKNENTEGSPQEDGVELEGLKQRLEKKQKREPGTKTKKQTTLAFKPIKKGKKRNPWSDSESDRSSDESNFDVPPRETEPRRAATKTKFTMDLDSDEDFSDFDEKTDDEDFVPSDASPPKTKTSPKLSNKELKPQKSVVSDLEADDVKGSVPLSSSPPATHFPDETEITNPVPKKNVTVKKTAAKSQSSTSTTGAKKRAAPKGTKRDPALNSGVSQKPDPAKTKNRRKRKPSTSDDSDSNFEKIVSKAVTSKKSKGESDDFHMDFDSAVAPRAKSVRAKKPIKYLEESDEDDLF
Chain of human topo IIβ (Q02880 whole entry): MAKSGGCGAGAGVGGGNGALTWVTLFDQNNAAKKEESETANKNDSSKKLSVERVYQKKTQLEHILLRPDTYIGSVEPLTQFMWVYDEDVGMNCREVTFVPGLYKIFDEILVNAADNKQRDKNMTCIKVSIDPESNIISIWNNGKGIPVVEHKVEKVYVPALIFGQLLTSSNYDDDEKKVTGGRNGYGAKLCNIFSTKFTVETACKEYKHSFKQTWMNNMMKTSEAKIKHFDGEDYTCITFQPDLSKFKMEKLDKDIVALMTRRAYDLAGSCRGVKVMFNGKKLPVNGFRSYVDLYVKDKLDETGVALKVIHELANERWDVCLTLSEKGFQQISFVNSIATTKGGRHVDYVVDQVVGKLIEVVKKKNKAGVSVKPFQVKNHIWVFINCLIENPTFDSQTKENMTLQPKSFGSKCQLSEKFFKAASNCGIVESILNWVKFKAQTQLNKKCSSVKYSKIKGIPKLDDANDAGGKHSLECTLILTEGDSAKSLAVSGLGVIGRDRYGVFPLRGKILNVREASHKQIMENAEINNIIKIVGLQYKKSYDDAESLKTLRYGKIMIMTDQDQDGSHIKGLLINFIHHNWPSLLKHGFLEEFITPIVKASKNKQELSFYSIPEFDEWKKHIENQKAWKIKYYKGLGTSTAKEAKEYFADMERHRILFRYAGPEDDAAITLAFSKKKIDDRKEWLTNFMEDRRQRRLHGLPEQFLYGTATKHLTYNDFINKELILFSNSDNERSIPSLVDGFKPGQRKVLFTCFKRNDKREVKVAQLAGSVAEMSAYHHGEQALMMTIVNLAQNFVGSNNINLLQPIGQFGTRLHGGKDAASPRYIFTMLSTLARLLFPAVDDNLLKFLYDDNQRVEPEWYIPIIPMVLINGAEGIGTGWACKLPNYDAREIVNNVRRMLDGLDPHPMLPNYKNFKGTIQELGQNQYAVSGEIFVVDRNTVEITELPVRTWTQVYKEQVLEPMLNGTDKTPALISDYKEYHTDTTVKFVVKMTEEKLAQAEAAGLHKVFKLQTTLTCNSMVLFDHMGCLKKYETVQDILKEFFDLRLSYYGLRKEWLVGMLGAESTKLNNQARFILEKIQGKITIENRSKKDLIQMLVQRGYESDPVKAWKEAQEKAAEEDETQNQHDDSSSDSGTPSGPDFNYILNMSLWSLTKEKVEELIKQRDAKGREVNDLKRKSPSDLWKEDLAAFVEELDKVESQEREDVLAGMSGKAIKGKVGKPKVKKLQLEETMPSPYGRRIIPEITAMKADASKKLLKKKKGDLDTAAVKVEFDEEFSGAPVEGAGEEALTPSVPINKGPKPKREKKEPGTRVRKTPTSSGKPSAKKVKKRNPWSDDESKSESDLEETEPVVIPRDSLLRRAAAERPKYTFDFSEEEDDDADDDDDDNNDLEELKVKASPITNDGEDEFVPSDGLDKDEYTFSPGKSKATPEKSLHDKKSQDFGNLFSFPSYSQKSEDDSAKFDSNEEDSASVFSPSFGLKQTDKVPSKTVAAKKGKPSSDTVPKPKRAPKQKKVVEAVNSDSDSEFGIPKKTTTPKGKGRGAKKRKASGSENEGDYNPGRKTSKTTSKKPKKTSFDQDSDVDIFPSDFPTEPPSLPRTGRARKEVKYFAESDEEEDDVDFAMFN
Chain of ATPase domain of topo IIα (P11388 1-453 limits assumed): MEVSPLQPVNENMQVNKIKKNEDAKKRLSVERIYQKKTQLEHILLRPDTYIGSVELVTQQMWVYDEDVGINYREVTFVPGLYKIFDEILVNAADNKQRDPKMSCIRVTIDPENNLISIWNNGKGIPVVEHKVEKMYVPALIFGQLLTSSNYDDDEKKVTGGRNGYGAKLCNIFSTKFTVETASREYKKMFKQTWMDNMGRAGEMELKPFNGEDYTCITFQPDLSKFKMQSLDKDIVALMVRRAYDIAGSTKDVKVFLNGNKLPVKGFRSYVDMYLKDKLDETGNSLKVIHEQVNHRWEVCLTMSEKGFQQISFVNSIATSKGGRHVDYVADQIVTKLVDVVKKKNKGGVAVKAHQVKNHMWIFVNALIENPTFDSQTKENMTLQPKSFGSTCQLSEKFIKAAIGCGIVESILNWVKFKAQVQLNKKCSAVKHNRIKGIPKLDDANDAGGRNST
Chain of human topo II (P11388 whole entry): as the sequence (P11388 whole entry, the tested form may be a part) above

In the case of `O=c1nc(SCc2ccc(C(F)(F)F)cc2)nc(SCc2ccc3sccc3c2)[nH]1` [Compound 25, 6-((Benzo[b]thiophen-5-ylmethyl)thio)−4-((4-(trifluoromethyl)benzyl)thio)−1,3,5-triazin-2(1H)-one], the figures for the inhibition at 10 µM with SK-MEL-5 and in the data set on U251 were 89.5% and 80%, respectively. The “cytotoxic activity in NCI-60 (in words)” value in data set [1] was “more diverse and potent cytotoxic effects”.

Turning to `CC(C)c1ccc(CSc2nc(SCc3ccc4sccc4c3)[nH]c(=O)n2)cc1` [Compound 26, 6-((Benzo[b]thiophen-5-ylmethyl)thio)−4-((4-isopropylbenzyl)thio)−1,3,5-triazin-2(1H)-one], in [1], the “cytotoxic activity in NCI-60 (in words)” value is “much lower compared to 24 and 25”.

As for `O=c1nc(SCc2cc(F)cc(C(F)(F)F)c2)nc(SCc2ccc3nc(Cl)ccc3c2)[nH]1` [Compound 30, 6-(((2-Chloroquinolin-6-yl)methyl)thio)−4-((3-fluoro-5-(trifluoromethyl)benzyl)thio)−1,3,5-triazin-2(1H)-one], the “unwinding / intercalation (in words)” value in the data set with wheatgerm topo I is “inhibitors rather than intercalators”. Further, the “mode of inhibition with respect to ATP (in words)” value at human topo II is listed as “ATP-competitive inhibition”. Further, the “linear plasmid in the cleavage assay (in words)” value (“linear plasmid” for short) at human topo IIα [2] is “only a very weak increase in the linear plasmid at the highest concentration of 125 μM”. For the same compound, in data set [3], the “interaction with the ATPase domain of topo IIα by STD NMR (in words)” value (shortened to “interaction with the ATPase domain”) is “confirmed the interaction”. The concentration for half-maximal inhibition (IC50) against human topo IIβ amounted to 10.6 ± 28.8 µM; on human topo IIα [5] it was 12 ± 4.8 µM. Besides, the “linear product in the competitive cleavage assay (in words)” value on human topo IIα [4] is recorded as “decreased the amount of linear product of the etoposide-topo IIα complex”. For the same compound, in data set [6], the “solubility (in words)” value is reported as “more soluble compared to the previous series; also recorded: more soluble compared to the benzyl-substituted analogues”.

For the compound `O=c1nc(SCc2cc(F)cc(C(F)(F)F)c2)nc(SCc2ccc3nc(OCCN4CCOCC4)ccc3c2)[nH]1` [Compound 31, 4-((3-Fluoro-5-(trifluoromethyl)benzyl)thio)−6-(((2-(2-morpholinoethoxy)quinolin-6-yl)methyl)thio)−1,3,5-triazin-2(1H)-one], on human topo IIα [2], the “linear plasmid” value was “no linear plasmid up to the measured concentration of 125 μM”. In addition, in [3], the “interaction with the ATPase domain” value is on record as “confirmed the interaction”. The compound also came in with an IC50 at human topo IIα [5] of 18.5 ± 5.9 µM. Besides, the “solubility (in words)” value in data set [6] is listed as “more soluble compared to the previous series”.

Turning to `O=c1nc(SCc2cc(F)cc(C(F)(F)F)c2)nc(SCc2csc3ccc(Cl)cc23)[nH]1` [Compound 32, 6-(((5-Chlorobenzo[b]thiophen-3-yl)methyl)thio)−4-((3-fluoro-5-(trifluoromethyl)benzyl)thio)−1,3,5-triazin-2(1H)-one], at human topo IIα [2], the “linear plasmid” value is recorded as “higher even at lower concentrations”. Further, the IC50 was found to be 8.3 ± 2.5 µM on human topo IIβ and 8.7 ± 7.3 µM against human topo IIα [7]. Moreover, at human topo IIα [5], the “IC50, topo IIα-mediated decatenation assay” value is “single-digit micromolar range”.

Turning to `O=c1nc(SCc2ccc(C(F)(F)F)cc2)nc(SCc2csc3ccc(Cl)cc23)[nH]1` [Compound 33, 6-(((5-Chlorobenzo[b]thiophen-3-yl)methyl)thio)−4-((4-(trifluoromethyl)benzyl)thio)−1,3,5-triazin-2(1H)-one], it took 7.7 ± 8.5 µM to reach half-maximal inhibition on human topo IIα [7] (IC50). For the same compound, on human topo IIα [5], the “IC50, topo IIα-mediated decatenation assay” value is given as “single-digit micromolar range”.

As to `O=c1nc(SCc2cc(F)cc(C(F)(F)F)c2)nc(SCc2cccc(C(F)(F)F)c2)[nH]1` [Compound 34, 4-((3-Fluoro-5-(trifluoromethyl)benzyl)thio)− 6-((3-(trifluoromethyl)benzyl)thio)− 1,3,5-triazin-2(1 H)-one], the “cytotoxic activity in NCI-60 (in words)” value in data set [1] is “did not exhibit cytotoxic activity”. Also, the “solubility (in words)” value in [6] is listed as “less soluble”.

For the compound `Cc1nc(CSc2nc(SCc3ccc(C(C)C)cc3)nc(=O)[nH]2)cs1` [Compound 37, 4-((4-Isopropylbenzyl)thio)−6-(((2-methylthiazol-4-yl)methyl)thio)−1,3,5-triazin-2(1H)-one], the “unwinding / intercalation (in words)” value in the data set with wheatgerm topo I is “inhibitors rather than intercalators”. Further, the “linear plasmid” value on human topo IIα [2] is listed as “only a very weak increase in the linear plasmid at the highest concentration of 125 μM”. Also, the “interaction with the ATPase domain” value in data set [3] is recorded as “confirmed its interaction with the ATPase domain”. Besides, the “cytotoxic activity in NCI-60 (in words)” value in data set [1] is recorded as “did not exhibit cytotoxic activity”. The values for the IC50 at human topo IIβ and against human topo IIα [7] were 16 ± 39 µM and 108 ± 3.8 µM, respectively.

In the case of `COc1cc([C@@H]2c3cc4c(cc3[C@@H](O[C@@H]3O[C@@H]5CO[C@@H](C)O[C@H]5[C@H](O)[C@H]3O)[C@H]3COC(=O)[C@H]23)OCO4)cc(OC)c1O` [Etoposide, etoposide, reference compound], the “unwinding / intercalation (in words)” value in the data set with wheatgerm topo I is given as “showed no signs of unfolding”.

As for `COc1cc(NS(C)(=O)=O)ccc1Nc1c2ccccc2nc2ccccc12` [mAMSA, reference compound], in the data set on wheatgerm topo I, the “unwinding / intercalation (in words)” value was “showed intercalator-mediated effects at all 4 concentrations”.
